According to ChEMBL document CHEMBL1126841, “Synthesis and structure-activity relationships of 1-acyl-4-((2-methyl-3-pyridyl)cyanomethyl)piperazines as PAF antagonists” (J Med Chem, 1993):

Key:
[1] = target: Platelet-activating factor receptor (Mus musculus) (UniProt Q62035); assay: Dose required to inhibit PAF-induced mortality by 50% in mice; assay type: functional; details: Mus sp.
Procedure, shortened: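 Male Swiss mice (22-26 g), groups of 10; test compound given po (20 mL/kg), controls 1% Tween 80. 60 min later, C18-PAF 100 µg/kg plus propanolol 1 mg/kg injected into a lateral tail vein. Mortality scored 2 h after PAF; % inhibition vs controls. ID50 from linear regression of one curve, ≥4 points. Initial dose 3 mg/kg; further doses only if >50% inhibition.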

[2] = target: Platelet-activating factor receptor (Rattus norvegicus) (UniProt P46002); assay: Intravenous dose required to reduce the arterial blood pressure caused by PAF by 50% in rats; assay type: functional
Sequence of Platelet-activating factor receptor (Rattus norvegicus) (P46002 whole entry): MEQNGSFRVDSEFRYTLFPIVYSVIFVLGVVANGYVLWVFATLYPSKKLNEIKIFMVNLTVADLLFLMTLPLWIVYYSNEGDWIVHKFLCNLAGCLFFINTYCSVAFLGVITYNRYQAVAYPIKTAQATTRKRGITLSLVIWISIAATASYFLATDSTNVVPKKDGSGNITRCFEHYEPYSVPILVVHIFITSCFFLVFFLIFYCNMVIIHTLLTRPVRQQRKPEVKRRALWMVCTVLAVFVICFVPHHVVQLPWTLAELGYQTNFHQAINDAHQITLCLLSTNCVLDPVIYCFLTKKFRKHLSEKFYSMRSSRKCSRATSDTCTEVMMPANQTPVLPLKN
Procedure, shortened: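 Male Sprague-Dawley rats (180-220 g) under pentobarbital anesthesia (50 mg/kg ip); carotid blood pressure recorded. Compound in saline given iv (femoral vein) 3 min before PAF 0.5 µg/kg iv; controls got vehicle. % inhibition of hypotension vs controls. ID50 from linear regression of one curve, ≥4 doses, each the mean of ≥2 independent experiments.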

Sequence of Platelet-activating factor receptor (Mus musculus) (Q62035 whole entry): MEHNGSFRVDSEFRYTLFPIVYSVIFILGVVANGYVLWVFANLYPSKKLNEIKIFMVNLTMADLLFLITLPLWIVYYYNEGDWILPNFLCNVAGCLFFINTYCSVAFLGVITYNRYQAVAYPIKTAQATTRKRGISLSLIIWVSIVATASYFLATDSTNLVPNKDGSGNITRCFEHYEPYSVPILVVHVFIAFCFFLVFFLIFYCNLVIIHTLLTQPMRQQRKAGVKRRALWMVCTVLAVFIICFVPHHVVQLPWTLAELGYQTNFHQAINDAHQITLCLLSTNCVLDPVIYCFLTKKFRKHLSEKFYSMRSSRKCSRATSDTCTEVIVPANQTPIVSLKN

Structure (SMILES)	ID50 [1] [mg/kg]	ID50 [2] [mg/kg]
Cc1ncccc1C(C#N)N1CCN(C(=O)/C=C(/c2ccccc2)C(F)(F)F)CC1 (stereo unspecified)	> 3	–
Cc1ncccc1C(C#N)N1CCN(C(=O)C[S+]([O-])C(c2ccccc2)c2ccccc2)CC1 (stereo unspecified)	> 3	0.034
Cc1ncccc1C(C#N)N1CCN(C(=O)CC(NC(=O)OCC(C)C)c2ccccc2)CC1 (stereo unspecified)	> 3	0.017
Cc1ncccc1C(C#N)N1CCN(C(=O)CC(NC(=O)c2cccnc2)c2ccccc2)CC1 (stereo unspecified)	0.41	0.029
Cc1ncccc1C(C#N)N1CCN(C(=O)CC(c2ccccc2)N2CCOC2=O)CC1 (stereo unspecified)	1	0.029
CC(=O)N(CC(=O)N1CCN(C(C#N)c2cccnc2C)CC1)C(c1ccccc1)c1ccccc1 (stereo unspecified)	2	0.039
Cc1ncccc1C(C#N)N1CCN(C(=O)CC(NC(=O)c2cccnc2O)c2ccccc2)CC1 (stereo unspecified)	> 3	0.12
Cc1ncccc1C(C#N)N1CCN(C(=O)CC(NC(=O)c2ncccc2O)c2ccccc2)CC1 (stereo unspecified)	3	0.036
Cc1ncccc1C(C#N)N1CCN(C(=O)CN(C=O)C(c2ccccc2)c2ccccc2)CC1 (stereo unspecified)	1.5	0.016
CNC(CC(=O)N1CCN(C(C#N)c2cccnc2C)CC1)c1ccccc1 (stereo unspecified)	3	0.067
Cc1ncccc1C(C#N)N1CCN(C(=O)CNC(C)(c2ccccc2)c2ccccc2)CC1 (stereo unspecified)	> 3	0.057
CO/N=C(/C)C(c1cccnc1C)N1CCN(C(=O)CC(c2ccccc2)c2ccccc2)CC1 (stereo unspecified)	> 3	–
Cc1ncccc1C(C#N)N1CCN(C(=O)CC(O)(c2ccccc2)C(F)(F)F)CC1 (stereo unspecified)	0.44	0.013
CCOC(=O)C(c1cccnc1C)N1CCN(C(=O)CC(c2ccccc2)c2ccccc2)CC1 (stereo unspecified)	> 30	–
Cc1ncccc1C(C#N)N1CCN(C(=O)CCC(c2ccccc2)c2ccccc2)CC1 (stereo unspecified)	> 3	0.028
Cc1ncccc1C(C#N)N1CCN(C(=O)CC(NC(=O)N2CCCC2)c2ccccc2)CC1 (stereo unspecified)	0.97	0.055
Cc1ncccc1C(C#N)N1CCN(C(=O)/C=C(\c2ccccc2)C(F)(F)F)CC1 (stereo unspecified)	> 3	0.12
Cc1ncccc1C(C#N)N1CCN(C(=O)CC(C)(O)c2ccccc2)CC1 (stereo unspecified)	> 3	0.029
Cc1ncccc1C(C#N)N1CCN(C(=O)CC(c2ccccc2)C(F)(F)F)CC1 (stereo unspecified)	> 3	0.023
Cc1ncccc1C(C#N)N1CCN(C(=O)[C@H](C)NC(c2ccccc2)c2ccccc2)CC1 (stereo partly specified)	1.6	0.025

Structure (SMILES)	ID50 [1] [mg/kg]	ID50 [2] [mg/kg]
Cc1ncccc1C(C#N)N1CCN(C(=O)CS(=O)(=O)C(c2ccccc2)c2ccccc2)CC1 (stereo unspecified)	> 3	0.11
Cc1ncccc1C(CO)N1CCN(C(=O)CC(c2ccccc2)c2ccccc2)CC1 (stereo unspecified)	> 3	–
Cc1ncccc1C(C#N)N1CCN(C(=O)[C@H](CO)NC(c2ccccc2)c2ccccc2)CC1 (stereo partly specified)	2.4	0.02
Cc1ncccc1C(C#N)N1CCN(C(=O)C(C)(C)C(F)(c2ccccc2)c2ccccc2)CC1 (stereo unspecified)	> 3	0.34
Cc1ncccc1C(C#N)N1CCN(C(=O)CSC(c2ccccc2)c2ccccc2)CC1 (stereo unspecified)	> 3	0.058
Cc1ncccc1C(C#N)N1CCN(C(=O)CC(NS(C)(=O)=O)c2ccccc2)CC1 (stereo unspecified)	1	0.017
CCOC(=O)NC(CC(=O)N1CCN(C(C#N)c2cccnc2C)CC1)c1ccccc1 (stereo unspecified)	0.23	0.025
COC(=O)N(C)C(CC(=O)N1CCN(C(C#N)c2cccnc2C)CC1)c1ccccc1 (stereo unspecified)	2	0.036
Cc1ncccc1C(C#N)N1CCN(C(=O)CON=C(c2ccccc2)c2ccccc2)CC1 (stereo unspecified)	> 3	0.071
Cc1ncccc1C(C#N)N1CCN(C(=O)[C@@H](C)NC(c2ccccc2)c2ccccc2)CC1 (stereo partly specified)	> 3	–
Cc1ncccc1C(C#N)N1CCN(C(=O)CC(C)c2ccccc2)CC1 (stereo unspecified)	> 3	0.039
Cc1ncccc1C(C#N)N1CCN(C(=O)CC(c2ccccc2)N(C)Cc2ccccc2)CC1 (stereo unspecified)	> 3	0.024
Cc1ncccc1C(C#N)N1CCN(C(=O)CN(C(c2ccccc2)c2ccccc2)S(C)(=O)=O)CC1 (stereo unspecified)	> 3	0.083
CCOC(=O)C(CC(=O)N1CCN(C(C#N)c2cccnc2C)CC1)(c1ccccc1)c1ccccc1 (stereo unspecified)	> 3	0.12
Cc1ncccc1C(C#N)N1CCN(C(=O)C=C(c2ccccc2)c2ccccc2)CC1 (stereo unspecified)	2.2	0.038
Cc1ncccc1C(C#N)N1CCN(C(=O)CC(NCc2ccccc2)c2ccccc2)CC1 (stereo unspecified)	1.2	0.035
Cc1ncccc1C(C#N)N1CCN(C(=O)CCNC(c2ccccc2)c2ccccc2)CC1 (stereo unspecified)	0.62	0.044
Cc1ncccc1C(C#N)N1CCN(C(=O)CC(Nc2ccccc2)c2ccccc2)CC1 (stereo unspecified)	0.27	0.042
Cc1ncccc1C(C#N)N1CCN(C(=O)CC(NS(=O)(=O)c2ccccc2)c2ccccc2)CC1 (stereo unspecified)	> 3	0.04
Cc1ncccc1C(C#N)N1CCN(C(=O)CC(O)(c2ccccc2)c2cccnc2)CC1 (stereo unspecified)	1	0.042

Structure (SMILES)	ID50 [1] [mg/kg]	ID50 [2] [mg/kg]
Cc1ncccc1C(C#N)N1CCN(C(=O)CC(N)c2ccccc2)CC1 (stereo unspecified)	> 3	0.92
Cc1ncccc1C(C#N)N1CCN(C(=O)COC(c2ccccc2)c2ccccc2)CC1 (stereo unspecified)	> 3	0.048
Cc1ncccc1C(C#N)N1CCN(C(=O)CC(NC(=O)Oc2ccccc2)c2ccccc2)CC1 (stereo unspecified)	> 3	0.036
Cc1ncccc1C(C#N)N1CCN(C(=O)CC(O)(c2ccccc2)c2ccccc2)CC1 (stereo unspecified)	0.69	0.039
C=CCNC(CC(=O)N1CCN(C(C#N)c2cccnc2C)CC1)c1ccccc1 (stereo unspecified)	1	–
Cc1ncccc1C(C#N)N1CCN(C(=O)CC(NC(=O)OC(C)(C)C)c2ccccc2)CC1 (stereo unspecified)	1.2	0.049
Cc1ncccc1C(C#N)N1CCN(C(=O)CC(NC(=O)OCc2ccccc2)c2ccccc2)CC1 (stereo unspecified)	> 3	0.018
COC(=O)NC(CC(=O)N1CCN(C(C#N)c2cccnc2C)CC1)c1ccc(C(F)(F)F)cc1 (stereo unspecified)	1.6	0.014
Cc1ncccc1C(C#N)N1CCN(C(=O)CC(c2ccccc2)N(Cc2ccccc2)Cc2ccccc2)CC1 (stereo unspecified)	> 3	0.068
Cc1ncccc1C(C#N)N1CCN(C(=O)CNC2c3ccccc3-c3ccccc32)CC1 (stereo unspecified)	> 3	0.085
Cc1ncccc1C(C#N)N1CCN(C(=O)CC(c2ccccc2)N2CCCS2(=O)=O)CC1 (stereo unspecified)	> 3	0.048
Cc1ncccc1C(C#N)N1CCN(C(=O)CC(NCc2cccnc2)c2ccccc2)CC1 (stereo unspecified)	> 3	0.029
Cc1ncccc1C(C#N)N1CCN(C(=O)CC(NC(=O)c2ccccc2)c2ccccc2)CC1 (stereo unspecified)	> 3	0.056
Cc1ncccc1C(C#N)N1CCN(C(=O)CC(c2ccccc2)N2CCCC2)CC1 (stereo unspecified)	–	0.22
Cc1ncccc1C(C#N)N1CCN(C(=O)CC(c2ccccc2)N2CCCC2=O)CC1 (stereo unspecified)	0.13	0.026
C#CC(c1cccnc1C)N1CCN(C(=O)CNC(c2ccccc2)c2ccccc2)CC1 (stereo unspecified)	> 3	–
Cc1ncccc1C(C#N)N1CCN(C(=O)CC(NC(N)=O)c2ccccc2)CC1 (stereo unspecified)	> 3	–
C#CCNC(CC(=O)N1CCN(C(C#N)c2cccnc2C)CC1)c1ccccc1 (stereo unspecified)	3	–
